Source: paper PMC5557401 (Drug Design, Development and Therapy, 2017)

Tests used:
A-549 cells = test: Cell cycle effects and total cell number; format: cell-based, human; details: A-549, 24 and 48 h of incubation
Procedure, shortened: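 A-549 lung adenocarcinoma cells were exposed to a concentration range from under 100 nM to 50 μM for 24 and 48 h. Cells were immunofluorescently imaged for phosphorylated Rb and total DNA content per cell to assign cell-cycle phase and total cell number. IC50 was derived for the reduction in total cell number.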

[1] = In vitro metabolism with rat liver microsomes, LC-MS; format: in vitro ADME; details: incubation with rat liver microsomes, phase I

| Metabolic reaction (in vitro RLMs metabolites) [1] | SMILES | Cell cycle effects (A-549 cells) |
| --- | --- | --- |
| demethylation | COc1ccc(-c2nc(NN=C3C(=O)Nc4ccc(Br)cc43)c3ccccc3n2)cc1OC [Compound 7d, 5-Bromo-3-(2-(2-(3,4-dimethoxyphenyl)quinazolin-4-yl) hydrazono)indolin-2-one] | no effects on the tested parameters |
| – | CCN(CC)CCNC(=O)c1c(C)[nH]c(/C=C2\C(=O)Nc3ccc(F)cc32)c1C [Sunitinib, reference compound] | reduction in the percentage of cells in G1, with corresponding increases in S or G2/M phases |
